# Bioassay records from PubChem.
# TLR4-MyD88 BLA: blocks binding of human TLR4 to MyD88; O00206+Q99836; HeLa CL3-4 TLR4/MyD88 BLA complementation, FRET ratio; inhibition, % at 8.4 µM; hit rate 0.18% among 200,000; in the data active = inhibition above about 25%;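 also: 0% = vehicle and 100% = reference inhibitor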
# CHOP inhibitor: inhibitors of CHOP induction in ER stress response; CHO-K1 CHOP-promoter luciferase, tunicamycin-induced, 15-18 h; inhibition, % at 10 µM; hit rate 3.8% among 220,000;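 active = compounds that reduced the stress-induced luciferase reporter signal by more than about 70% of percent inhibition, limit read from the data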;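 also: 0% = tunicamycin plus vehicle and 100% = wells without tunicamycin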
# NOD2-RIPK2 inh: NOD2-RIPK2 protein interaction inhibition; hit rate 0.38% among 360,000; inhibition, % at 4.98 µM; O43353; CHO BLA complementation NOD2-RIPK2, CCF4 ratio; in the data active = inhibition above about 21%;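 also: 0% = vehicle only and 100% = reference blocker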
# UPR CHOP act: apoptotic UPR (CHOP) activation. AID 449763. hit rate 0.34% among 330,000. CHO-CHOP luciferase reporter, luminescence; percent of tunicamycin response over DMSO baseline. activation, % at 10 µM;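 active = at 10 µM dose, activation of 40% or more, normalized to positive control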;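 also: 100% = tunicamycin at 10 µg/mL and 0% = DMSO alone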
#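 Assay system: CHO cells with stable CHOP pathway luciferase reporter; Buffer or medium: F12 plus 10% serum; Times: 16-18 h cell attachment, then 6 h compound exposure, 37 °C; Signal: luciferase luminescence; Read-out basis: percent activation relative to tunicamycin control; Control set: tunicamycin high control, DMSO low control.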
# TLR9-MyD88 inh: TLR9-MyD88 interaction inhibition | CHO BLA complementation TLR9-MyD88, CCF4 FRET ratio | hit rate 0.21% among 340,000 | AID 504734 | inhibition, % at 4.98 µM | Q9NR96+Q99836;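 active = inhibition above the mean over all tested compounds plus 3 SD, cut at about 21% in these data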;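 also: 0% = DMSO only wells and 100% = clavulanate BLA inhibitor control wells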
# XBP1 UPR activ: activators of adaptive arm of unfolded protein response (XBP1). CHO-XBP1 luciferase reporter, IRE1-XBP1 UPR activation, luminescence; percent of tunicamycin response, DMSO as zero. activation, % at 20 µM. hit rate 0.33% among 330,000. AID 463104;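 active = versus positive control, 20 µM dose yields 30% or more activation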;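 also: 100% = tunicamycin at 10 µg/mL and 0% = DMSO only wells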
#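 Test system: CHO-XBP1 luciferase reporter cells | Buffer or medium: Serum-containing F12 medium, 10% FBS | Schedule: 6 h compound exposure at 37 °C, 5% CO2 | Detection: Steady-Glo luciferase glow luminescence, 10 min after reagent addition | Read-out basis: Activation, % of tunicamycin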
# CHOP inh conf: confirmation of CHOP induction inhibitors | CHO-CHOP promoter luciferase reporter, tunicamycin-induced, luminescence | hit rate 45% among 2,100 | inhibition, % at 10 µM | shares compounds with CHOP inhibitor;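 active = mean of three repeat readings of reporter signal inhibition above a set limit, cut at about 70% in these data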;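 also: 0% = tunicamycin plus vehicle and 100% = wells lacking tunicamycin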
# * marks the source's active call; other numbers are inactive results; · = not tested or not shown. This is one part of a sample in which hits are shown more often than they occur.
SMILES,TLR4-MyD88 BLA,CHOP inhibitor,NOD2-RIPK2 inh,UPR CHOP act,TLR9-MyD88 inh,XBP1 UPR activ,CHOP inh conf
Cc1ccc(Cl)cc1N1CCN(C(=O)c2ccc(NS(=O)(=O)c3c(C)noc3C)cc2)CC1,-5.2,51.2,-7.8,3.1,-0.4,-0.9,·
O=S(=O)(NCc1cc(-c2ccc(Cl)cc2)no1)c1ccc(Cl)cc1,-1.0,101.8*,1.5,-3.3,-1.5,-0.6,45.8
CC(C)N1CCc2c(sc(NC(=S)NC(=O)c3ccccc3)c2C#N)C1,7.9,4.6,8.4,3.2,7.7,4.0,·
Cc1ccc2c(C)nc(Nc3nc(CSc4nc5ccccc5[nH]4)cc(=O)[nH]3)nc2c1,-8.2,104.4*,-3.5,-3.6,5.4,1.3,105.7*
CCOC(=O)c1c(C)[nH]c(C(=O)OC/C(O)=C(\C#N)c2nc3ccccc3[nH]2)c1C,-1.3,100.1*,-5.0,-0.3,7.6,-1.1,-31.9
COC(=O)c1sc(-c2ccccc2)cc1NC(=O)c1ccc(OC)cc1,-3.6,46.2,-5.0,0.2,-2.3,5.7,·
Oc1ccc(Br)cc1-c1cc(-c2ccccc2F)[nH]n1,-4.7,98.3*,3.4,4.9,1.5,3.3,99.7*
CCOC(=O)C1=C(C)NC(C)=C(C(=O)OCC)C1/C=C/c1ccccc1,4.1,98.8*,-7.6,1.7,-12.1,1.1,91.5*
COc1ccc(N=CC2=C(O)c3ccccc3C2=O)c(OC)c1,-0.9,100.3*,-13.6,-8.8,-8.6,-10.7,132.7*
CCc1nnc(NS(=O)(=O)c2ccc(N3C(=O)c4ccc(C(=O)O)cc4C3=O)cc2)s1,-6.5,0.8,5.5,-0.9,5.7,-0.5,·
NC(=S)N=Nc1c(O)[nH]c2ccccc12,4.9,3.9,-4.1,2.9,2.7,-1.7,·
Cc1cc(C(=O)COC(=O)c2cccnc2Cl)c(C)n1-c1c(C)n(C)n(-c2ccccc2)c1=O,-4.4,-13.7,2.5,1.7,2.5,-2.5,·
O=[N+]([O-])c1ccc(Nc2nc(N/N=C/c3cccc(F)c3)nc(N3CCCC3)n2)cc1,0.5,16.4,-4.7,9.0,-6.5,3.1,·
CC(C(Sc1ccccc1N)c1ccccc1)[N+](=O)[O-] (centres undefined),·,105.5*,-4.7,29.4,-9.8,-2.5,18.1
CCCCN(C(=O)c1ccc(N2CCCC2=O)cc1)c1c(N)n(CCC)c(=O)[nH]c1=O,·,·,2.6,1.6,1.3,-1.4,·
Cc1ccc2[nH]c(O)c(N=NC(=O)CCc3ccccc3)c2c1Br,-1.5,106.8*,5.9,-0.3,4.1,-2.5,83.0*
Cc1cc(C)cc(NC(=O)C(Sc2ncnc3ccccc23)c2ccccc2)c1 (centres undefined),-1.5,23.2,-1.9,1.5,11.4,-2.6,·
C=CCNC(=O)c1cnc(-c2ccccc2)nc1-c1ccccc1,·,·,-5.9,-0.8,-2.6,1.2,·
Cc1c(OCc2ccccc2)c(=O)ccn1Cc1ccc(Cl)cc1,-2.5,105.0*,0.9,-1.0,5.7,4.0,27.5
C#CC(=O)N(c1ccc(OC)c(OC)c1)C(C(=O)NC1CCCC1)c1cccs1 (centres undefined),15.9,108.8*,3.9,-8.7,3.5,-8.8,121.7*
O=C(COC(=O)CSc1ccccc1)NC1CCS(=O)(=O)C1 (centres undefined),·,·,-3.1,·,1.0,·,·
Cc1c(C(=O)N2CCCCC2)c(S(=O)(=O)NCc2ccc(Cl)cc2)c(C)n1C,·,·,4.6,4.1,-1.7,-3.4,·
CN(Cc1ccccc1)S(=O)(=O)c1ccc(Cl)c(C(=O)NCc2ccc3c(c2)OCO3)c1,-5.2,46.8,-1.0,0.4,6.2,-4.6,·
CN(C)c1ccc(C(CNS(=O)(=O)c2ccc(F)c(F)c2)c2c[nH]c3ccccc23)cc1 (centres undefined),-11.5,109.6*,-11.1,1.7,-13.1,-2.4,115.6*
COc1cccc(OC)c1OCCCCc1c(C)n[nH]c1C,8.4,-6.0,3.9,-0.7,-1.9,-1.8,·
Cn1c(=O)c2cc(NC(=O)CCc3cccnc3)ccc2n1Cc1ccc(F)cc1,·,·,4.4,·,·,·,·
O=C(ONc1ccc(N=NC(=O)c2ccccc2O)cc1)c1ccccc1,-5.3,106.7*,2.9,-1.9,2.9,-4.5,132.5*
COc1cc2[nH]c(=O)n(CCC(=O)N3CCN(c4cc(Cl)ccc4C)CC3)c(=O)c2cc1OC,-9.1,103.6*,-6.0,1.9,-0.8,2.5,55.5
